Calls of active or inactive are those of the source. The rule behind the calls is not given here.
Legend:
[1] = Toxicity in ICR mouse assessed mouse mortality at 500 mg/kg, po administered as single dose via gavage treated on day 1 and measured daily up to 14 days; assay type: organism-based; conditions: in vivo, 336 h
Summary of the method: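 Mice of both sexes, 7 weeks old, were randomized and given one oral gavage dose on day 1. Dose levels were 500, 1000, 2000, 3000, 4000 or 5000 mg/kg, or 2000, 4000 and 5000 mg/kg, with n = 10 per group. Behaviour, health and mortality were checked daily for 14 days, and total deaths were counted on day 14. LD50 was calculated with 95% confidence limits.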

Platelet [2] = assay: Antiplatelet activity in platelet rich plasma (unknown origin) assessed as inhibition of ADP-induced platelet aggregation at 16 mM relative to control; assay type: functional
3T3-L1 [3] = assay: Inhibition of ROS production in TNF-alpha-induced insulin resistant mouse 3T3L1 cells at 10 uM after 48 hrs by DCFH-DA dye-based fluorescence assay; assay type: functional, cell-based
Platelet [4] = assay: Antiplatelet activity in platelet rich plasma (unknown origin) assessed as inhibition of ADP-induced platelet aggregation at 2 mM relative to control; assay type: functional
3T3-L1 [5] = assay: Induction of nitric oxide production in TNF-alpha-induced insulin resistant mouse 3T3L1 cells at 10 uM after 0.5 to 6 hrs by DAF-FM-2DA dye based fluorescence assay; assay type: functional, cell-based
Summary of the method: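 Insulin-resistant 3T3-L1 adipocytes (TNF-α 4 ng/mL, 4 days) were treated for varying times, with or without 20 μM C-PTIO. Vehicle was DMSO 0.1% or NaOH 10 μM. Cells were washed in KRP, loaded with 10 μM DAF-FM-2DA in pH 7.4 PBS at 37 °C for 30 min, and read at Ex/Em 485/515 nm. Three experiments.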

3T3-L1 [6] = assay: Induction of superoxide dismutase level in TNF-alpha-induced insulin resistant mouse 3T3L1 cells at 10 uM after 48 hrs; assay type: functional, cell-based
Summary of the method: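 3T3-L1 preadipocytes were differentiated, and mature adipocytes made insulin resistant with TNF-α (4 ng/mL) daily for 4 days. Cells were then treated in triplicate for 48 h, with or without 20 μM C-PTIO. Lysate GSH, SOD and MDA were measured with kits. Three experiments, mean ± SD.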

[7] = Metabolic stability in simulated intestinal fluid at pH 6.8 measured after 16 hrs by HPLC analysis; assay type: ADME; conditions: read-out: Stability
Summary of the method: (§1)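 Gastric fluid was 1% pepsin in water, pH 1.5. Intestinal fluid was 1% trypsin with 0.68% KH2PO4, pH 6.8. Compound (100 mM DMSO stock) was diluted 1:1000 into each, in triplicate. Incubation was at 37 °C for 0, 2, 4, 6, 16 or 24 h. Acetonitrile (3 volumes) stopped it, then HPLC at 254 nm.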

Platelet [8] = assay: Antiplatelet activity in platelet rich plasma (unknown origin) assessed as inhibition of arachidonic acid-induced platelet aggregation at 0.2 mM relative to control; assay type: functional
[9] = Metabolic stability in simulated gastric fluid at pH 1.5 measured after 6 hrs by HPLC analysis; assay type: ADME; conditions: read-out: Stability; summary of the method: as §1
Platelet [10] = assay: Antiplatelet activity in platelet rich plasma (unknown origin) assessed as inhibition of ADP-induced platelet aggregation at 3.2 mM relative to control; assay type: functional
Mus musculus [11] = assay: Effect on lipid metabolism in spontaneous db/db BKS.Cg-Dock7m +/+ Leprdb/J mouse assessed as increase in serum HDL level at 27 umol/kg, po administered as daily dose via gavage for 18 days; assay type: functional, organism-based
Summary of the method: (§2)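 db/db mice were gavaged daily for 18 days in 0.5% CMC-Na (n=8 per group), with a vehicle model group. On day 19, blood was collected and serum prepared by centrifugation. Serum triglyceride and HDL were then measured.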

Platelet [12] = assay: Antiplatelet activity in platelet rich plasma (unknown origin) assessed as inhibition of arachidonic acid-induced platelet aggregation at 0.4 mM relative to control; assay type: functional
Platelet [13] = assay: Antiplatelet activity in platelet rich plasma (unknown origin) assessed as inhibition of ADP-induced platelet aggregation at 1.6 mM relative to control; assay type: functional
[14] = Toxicity in spontaneous db/db BKS.Cg-Dock7m +/+ Leprdb/J mouse assessed as body weight gain at 13.5 umol/kg, po administered as daily dose via gavage treated for 18 days measured post last dose (reference value: 5.6 +/- 2.1 g); assay type: organism-based; conditions: in vivo, 432 h
[15] = Metabolic stability in simulated gastric fluid at pH 1.5 measured after 16 hrs by HPLC analysis; assay type: ADME; conditions: read-out: Stability; summary of the method: as §1
Platelet [16] = assay: Antiplatelet activity in platelet rich plasma (unknown origin) assessed as inhibition of arachidonic acid-induced platelet aggregation at 0.1 mM relative to control; assay type: functional
Mus musculus [17] = assay: Effect on lipid metabolism in spontaneous db/db BKS.Cg-Dock7m +/+ Leprdb/J mouse assessed as decrease in serum triglyceride level at 27 umol/kg, po administered as daily dose via gavage for 18 days; assay type: functional, organism-based; summary of the method: as §2

With `CN(CCOc1ccc(CC2SC(=O)NC2=O)cc1)c1ccccn1` (configuration not stated) [ROSIGLITAZONE] the Activity [1] was “Non-Toxic”, the inhibition at 16000 µM (Platelet [2]) was 68.9% and the inhibition (3T3-L1 [3]) was “Active”. For the same molecule, the inhibition at 2000 µM (Platelet [4]) was 25.3%, the Activity (3T3-L1 [5]) was “inactive” and the Activity (3T3-L1 [6]) was “Active”.

`CCN(CC)/[N+]([O-])=N/OCOC(=O)/C=C/c1ccc(OC(=O)OCN2C(=O)SC(Cc3ccc(OCCN(C)c4ccccn4)cc3)C2=O)c(OC)c1` (configuration not stated) gave a remaining at 16 h [7] of 85.8%, an inhibition at 200 µM (Platelet [8]) of 30.2% and a remaining at 6 h [9] of 93.6%. For the same molecule, the inhibition at 3200 µM (Platelet [10]) was 57.3%, the Activity (Mus musculus [11]) was “Active” and the inhibition at 400 µM (Platelet [12]) was 40.6%. The inhibition at 1600 µM (Platelet [13]) was 47%, the Activity [14] was 4 g and the remaining at 16 h [15] was 86.6%. The inhibition at 100 µM (Platelet [16]) was 21.6% and the Activity (Mus musculus [17]) was “Active”.

Source: ChEMBL document CHEMBL4325910, “Design and synthesis of rosiglitazone-ferulic acid-nitric oxide donor trihybrids for improving glucose tolerance” (Eur J Med Chem, 2019)
